From ChEMBL document CHEMBL4270565, “Design, synthesis and antimicrobial evaluation of propylene-tethered ciprofloxacin-isatin hybrids” (Eur J Med Chem, 2018)
In brackets after ≈: the same amount, converted by molar mass.

Assays:
Assay type in all cases: functional
[1] = system: Mycobacterium tuberculosis; assay: Antimycobacterial activity against isoniazid/rifampicin/ethambutol-resistant Mycobacterium tuberculosis after 7 days; settings: 168 h
In short: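 Rapid direct susceptibility test in 48-well plates. Two-fold dilutions of compound from DMSO stocks were mixed with an equal volume of bacterial suspension. Medium-only wells served as growth controls and water-only wells as no-growth controls. Plates were sealed and held at 37 C in a humid box, and controls were checked at 3 days. MIC (90% growth inhibition) was read visually by high-magnification observation of the cells and re-read at 7 days.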

[2] = system: Mycobacterium tuberculosis; assay: Potency index, ratio of ciprofloxacin MIC90 to compound MIC90 for isoniazid/rifampicin/ethambutol-resistant Mycobacterium tuberculosis after 7 days
[3] = system: Mycobacterium tuberculosis; assay: Potency index, ratio of isoniazid MIC90 to compound MIC90 for isoniazid/rifampicin/ethambutol-resistant Mycobacterium tuberculosis after 7 days
[4] = system: Mycobacterium tuberculosis; assay: Potency index, ratio of rifampicin MIC90 to compound MIC90 for isoniazid/rifampicin/ethambutol-resistant Mycobacterium tuberculosis after 7 days

CO/N=C1\C(=O)N(CCCN2CCN(c3cc4c(cc3F)c(=O)c(C(=O)O)cn4C3CC3)CC2)c2ccccc21
MIC90 [1]: 2 µg/mL (≈ 3.65 µM)

CO/N=C1\C(=O)N(CCCN2CCN(c3cc4c(cc3F)c(=O)c(C(=O)OCCCN3C(=O)/C(=N/OC)c5ccccc53)cn4C3CC3)CC2)c2ccccc21
MIC90 [1]: 64 µg/mL (≈ 83.8 µM)

CCO/N=C1\C(=O)N(CCCN2CCN(c3cc4c(cc3F)c(=O)c(C(=O)OCCCN3C(=O)/C(=N/OCC)c5ccccc53)cn4C3CC3)CC2)c2ccccc21
MIC90 [1]: 64 µg/mL (≈ 80.8 µM)

CCO/N=C1\C(=O)N(CCCN2CCN(c3cc4c(cc3F)c(=O)c(C(=O)O)cn4C3CC3)CC2)c2ccc(C)cc21
MIC90 [1]: 4 µg/mL (≈ 6.95 µM)

Cc1ccc2c(c1)C(=O)C(=O)N2CCCOC(=O)c1cn(C2CC2)c2cc(N3CCN(CCCN4C(=O)C(=O)c5cc(C)ccc54)CC3)c(F)cc2c1=O
MIC90 [1]: 32 µg/mL (≈ 43.6 µM)

CO/N=C1\C(=O)N(CCCN2CCN(c3cc4c(cc3F)c(=O)c(C(=O)O)cn4C3CC3)CC2)c2ccc(C)cc21
MIC90 [1]: 1 µg/mL (≈ 1.78 µM)

O=C1C(=O)N(CCCN2CCN(c3cc4c(cc3F)c(=O)c(C(=O)O)cn4C3CC3)CC2)c2ccccc21
MIC90 [1]: 0.5 µg/mL (≈ 0.964 µM)

CO/N=C1\C(=O)N(CCCN2CCN(c3cc4c(cc3F)c(=O)c(C(=O)OCCCN3C(=O)/C(=N/OC)c5cc(C)ccc53)cn4C3CC3)CC2)c2ccc(C)cc21
MIC90 [1]: 32 µg/mL (≈ 40.4 µM)

CCO/N=C1\C(=O)N(CCCN2CCN(c3cc4c(cc3F)c(=O)c(C(=O)O)cn4C3CC3)CC2)c2ccccc21
MIC90 [1]: 1 µg/mL (≈ 1.78 µM)

CCO/N=C1\C(=O)N(CCCN2CCN(c3cc4c(cc3F)c(=O)c(C(=O)OCCCN3C(=O)/C(=N/OCC)c5cc(C)ccc53)cn4C3CC3)CC2)c2ccc(C)cc21
MIC90 [1]: 64 µg/mL (≈ 78.1 µM)

O=C1C(=O)N(CCCOC(=O)c2cn(C3CC3)c3cc(N4CCN(CCCN5C(=O)C(=O)c6ccccc65)CC4)c(F)cc3c2=O)c2ccccc21
MIC90 [1]: 32 µg/mL (≈ 45.3 µM)

Cc1ccc2c(c1)C(=O)C(=O)N2CCCN1CCN(c2cc3c(cc2F)c(=O)c(C(=O)O)cn3C2CC2)CC1
MIC90 [1]: 0.5 µg/mL (≈ 0.939 µM) | Ratio [2]: >=4 - 256 | Ratio [3]: >=4 - 256 | Ratio [4]: >=4 - 256

O=C(O)c1cn(C2CC2)c2cc(N3CCNCC3)c(F)cc2c1=O [CIPROFLOXACIN]
MIC90 [1]: 2 µg/mL (≈ 6.04 µM)

NNC(=O)c1ccncc1 [ISONIAZID]
MIC90 [1]: > 128 µg/mL

CO[C@H]1/C=C/O[C@@]2(C)Oc3c(C)c(O)c4c(O)c(c(/C=N/N5CCN(C)CC5)c(O)c4c3C2=O)NC(=O)/C(C)=C\C=C\[C@H](C)[C@H](O)[C@@H](C)[C@@H](O)[C@@H](C)[C@H](OC(C)=O)[C@@H]1C [RIFAMPIN]
MIC90 [1]: 32 µg/mL (≈ 38.9 µM)
